Consider 26 compounds from ChEMBL document CHEMBL1137353, “6-(4-chlorophenyl)-3-substituted-thieno[3,2-d]pyrimidin-4(3H)-one-based melanin-concentrating hormone receptor 1 antagonist” (J Med Chem, 2006).

Data set [1] has as its target Melanin-concentrating hormone receptor 1 (Homo sapiens, UniProt Q99705). In words: Antagonist activity against human MCH1 receptor stably-expressed in CHO cells by Gal4/Elk1-Luc reporter assay. It counts as functional, cell-based. Put shortly: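 Human MCHR1 antagonism read out in CHO cells carrying a Gal4/Elk1 luciferase reporter. IC50 values are averages of 2-3 experiments.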
In general terms: A reporter such as luciferase makes a cellular process visible.

Data set [2] can be described thus: Oral bioavailability in rat at 3 mg/kg, iv and 10 mg/kg, po. It counts as ADME, organism-based. Particulars: in vivo. Summed up:
(§1)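 Rat PK. Dosed in 20% DMSO/21% Solutol in 10 mM MSA (final concentration), n = 2. IV dose 3 mg/kg, PO dose 10 mg/kg. Plasma drug levels measured by LC-MS/MS. Half-life taken from the IV dosing.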

Data set [3] in a line: Half life in rat at 3 mg/kg, iv. It counts as ADME, organism-based. Particulars: in vivo. Also on record: dose 3 mg/kg, route intravenous. Summed up: as §1
Data set [4] can be described thus: Volume of distribution in rat at 3 mg/kg, iv and 10 mg/kg, po. Format: ADME, organism-based. The following applies: in vivo, read-out: Vss. Summed up:
as §1

The nature of data set [5]: Total clearance in rat at 3 mg/kg, iv and 10 mg/kg, po. It counts as ADME, organism-based. The following applies: in vivo. Put shortly: as §1
Data set [6] deals with Mus musculus. The data set can be described thus: Reduction in body weight of DIO AKR/J mouse relative to control at 1 mg/kg/day, po after 21 days. It counts as functional. Also on record: scale not given: the % may be the effect or the level left. Put shortly:
(§2)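 Diet-induced obese AKR/J mice on a high-fat diet (58% kcal fat). Oral dosing once daily for 21 days. Weight change expressed as percentage of pretreatment body weight for each group. Vehicle group and rimonabant (CB1 inverse agonist) used as controls. Mean ± SEM.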

For data set [7], the system named is Mus musculus. In words: Reduction in body weight of DIO AKR/J mouse relative to control at 3 mg/kg/day, po after 21 days. Format: functional. Also noted: scale not given: the % may be the effect or the level left. Put shortly: as §2
Data set [8] has as its system Mus musculus. In words: Reduction in body weight of DIO AKR/J mouse relative to control at 10 mg/kg/day, po after 21 days. It counts as functional. Also noted: scale not given: the % may be the effect or the level left. Put shortly: as §2
Data set [9] is described as follows: Dissociation constant, pKa of the compound. Format: physicochemical.

Chain of Melanin-concentrating hormone receptor 1 (Q99705 whole entry, the tested form may be a part): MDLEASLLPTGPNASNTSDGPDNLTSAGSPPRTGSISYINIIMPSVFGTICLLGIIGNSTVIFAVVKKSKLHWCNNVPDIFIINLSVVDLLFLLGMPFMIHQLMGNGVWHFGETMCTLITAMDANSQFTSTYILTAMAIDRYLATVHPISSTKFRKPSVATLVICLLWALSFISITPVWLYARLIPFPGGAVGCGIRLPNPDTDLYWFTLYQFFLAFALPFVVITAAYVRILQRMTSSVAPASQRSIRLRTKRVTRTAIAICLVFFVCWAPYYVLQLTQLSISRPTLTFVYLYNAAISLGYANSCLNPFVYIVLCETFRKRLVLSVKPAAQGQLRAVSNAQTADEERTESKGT

Usually IC50 stands for the point on the concentration scale where inhibition reaches its midpoint. Compound `COC[C@H]1CCCN1Cc1cc2cc(-n3cnc4cc(-c5ccc(Cl)cc5)sc4c3=O)ccc2o1` showed an IC50 in data set [1] of 9.5 nM.

For `CN(C)CC1CCc2cc(-n3cnc4cc(-c5ccc(Cl)cc5)sc4c3=O)ccc2C1` (stereo not given), the IC50 in [1] turned out to be 1.1 nM.

Consider `COC[C@H]1CCCN1Cc1cc2cc(-n3cnc4cc(-c5ccc(Cl)cc5)sc4c3=O)ccc2n1C`, for which, in [1], the 50% inhibitory concentration (IC50) was found to be 1.4 nM.

`O=c1c2sc(-c3ccc(Cl)cc3)cc2ncn1-c1ccc2c(c1)CCC(CN1CCCCC1)C2` (stereo not given) had an IC50 in [1] of 3.1 nM.

The bioavailability is dose-corrected exposure relative to a reference, in per cent. What is called half-life is the time needed for the level to fall by half in the phase considered. Compound `O=c1c2sc(-c3ccc(Cl)cc3)cc2ncn1-c1ccc2sc(CN3CC[C@@H](O)C3)cc2c1` gave a bioavailability in [2] of 36.1%. In data set [3], this compound had a half-life of 2.1 h. Also, in [4], the Vd came to 3.6 L/kg. The clearance in data set [5] stood at 30.8 mL/min/kg. This compound also had an IC50 in data set [1] of 2.5 nM.

In turn, `O=c1c2sc(-c3ccc(Cl)cc3)cc2ncn1-c1ccc2cc(CN3CCCCC3)ccc2c1` yielded a 50% inhibitory concentration (IC50) in [1] of 0.39 nM.

In turn, `Cn1c(CN2CCCC2)cc2cc(-n3cnc4cc(-c5ccc(Cl)cc5)sc4c3=O)ccc21` displayed a half-inhibitory concentration (IC50) in data set [1] of 1.1 nM.

In data set [2], `CN1CCN(Cc2cc3cc(-n4cnc5cc(-c6ccc(Cl)cc6)sc5c4=O)ccc3s2)CC1` registered a bioavailability of 66%. For the same compound, the half-life in data set [3] is 9.1 h. In addition, in data set [4], the Vd was 20.4 L/kg. The clearance in [5] was determined as 39 mL/min/kg. Further, the figures for the Activity with Mus musculus [6], with Mus musculus [7] and with Mus musculus [8] were 1.1%, 3.2% and 11.8%, respectively. For the same compound, in data set [1], the IC50 stood at 5.7 nM.

With `O=c1c2sc(-c3ccc(Cl)cc3)cc2ncn1-c1ccc2cc(CO)ccc2c1`, the half-inhibitory concentration (IC50) in [1] is 31.6 nM.

For `O=c1c2sc(-c3ccc(Cl)cc3)cc2ncn1-c1ccc2c(c1)CCC(CN1CCCC1)C2` (stereo not given), the IC50 in [1] is 1.3 nM.

In general, pKa refers to the negative logarithm of the acid dissociation constant. For the compound `O=c1c2sc(-c3ccc(Cl)cc3)cc2ncn1-c1ccc2sc(CN3CCCCC3)cc2c1`, the pKa in [9] was 8.29. Further, in data set [1], the 50% inhibitory concentration (IC50) was found to be 2 nM.

As for `O=C(NCCN1CCCC1)c1ccc2cc(-n3cnc4cc(-c5ccc(Cl)cc5)sc4c3=O)ccc2c1`, in data set [1], the half-maximal inhibitory concentration (IC50) amounted to 5 nM.

With `O=c1c2sc(-c3ccc(Cl)cc3)cc2ncn1-c1ccc2sc(CN3CCN(c4ccccc4)CC3)cc2c1`, half-maximal inhibition in [1] (IC50) required 29 nM.

In data set [2], `O=c1c2sc(-c3ccc(Cl)cc3)cc2ncn1-c1ccc2oc(CN3CCCC3)cc2c1` yielded a bioavailability of 21%. In data set [3], this compound showed a half-life of 1.6 h. Besides, the Vd in data set [4] turned out to be 8.5 L/kg. The compound further yielded a clearance in [5] of 115 mL/min/kg. This compound showed a 50% inhibitory concentration (IC50) in [1] of 1.1 nM.

As to `O=c1c2sc(-c3ccc(Cl)cc3)cc2ncn1-c1ccc2c(c1)CCC(CN1CCCCC1)=C2`, in [1], the IC50 was determined as 0.75 nM.

`O=c1c2sc(-c3ccc(Cl)cc3)cc2ncn1-c1ccc2sc(CN3CCOCC3)cc2c1` showed a half-maximal inhibitory concentration (IC50) in data set [1] of 38 nM.

As for `Cc1c(C(=O)NN2CCCCC2)nn(-c2ccc(Cl)cc2Cl)c1-c1ccc(Cl)cc1` [RIMONABANT], in the data set with Mus musculus [8], the Activity was 8.4%.

As to `O=c1c2sc(-c3ccc(Cl)cc3)cc2ncn1-c1ccc2sc(CN3CCCC3)cc2c1`, the IC50 in data set [1] is 0.91 nM.

`CN(C)CC1=Cc2ccc(-n3cnc4cc(-c5ccc(Cl)cc5)sc4c3=O)cc2CC1`: the bioavailability in [2] turned out to be 67%. The compound further had a half-life in data set [3] of 3 h. The Vd in data set [4] came to 16 L/kg. The clearance in data set [5] came to 80 mL/min/kg. For the same compound, half-maximal inhibition in data set [1] (IC50) was put at 2.7 nM.

`O=c1c2sc(-c3ccc(Cl)cc3)cc2ncn1-c1ccc2c(c1)CCC(CN1CCCC1)=C2` came in with a bioavailability in data set [2] of 57%. This compound had a half-life in [3] of 11 h. In addition, the Vd in data set [4] came out at 15.7 L/kg. In addition, in [5], the clearance is 21.2 mL/min/kg. Further, in [1], the IC50 worked out at 0.87 nM.

In turn, `O=c1c2sc(-c3ccc(Cl)cc3)cc2ncn1-c1ccc2ccccc2c1` returned an IC50 in [1] of over 10000 nM.

In data set [1], `O=C(NCCCN1CCCC1)c1ccc2cc(-n3cnc4cc(-c5ccc(Cl)cc5)sc4c3=O)ccc2c1` showed an IC50 of 1410 nM.

As for `O=C(O)c1ccc2cc(-n3cnc4cc(-c5ccc(Cl)cc5)sc4c3=O)ccc2c1`, the IC50 in data set [1] is over 10000 nM.

As for `O=C(c1ccc2cc(-n3cnc4cc(-c5ccc(Cl)cc5)sc4c3=O)ccc2c1)N1CCCC1`, the 50% inhibitory concentration (IC50) in [1] is over 10000 nM.

The compound `O=c1c2sc(-c3ccc(Cl)cc3)cc2ncn1-c1ccc2sc(CN3CCC(c4ccccc4)CC3)cc2c1` had a pKa in data set [9] of 7.91. Besides, the bioavailability in [2] turned out to be 27.9%. The same compound had a half-life in [3] of 5.9 h. In addition, the Vd in data set [4] came to 0.6 L/kg. Also, the clearance in data set [5] was determined as 2.9 mL/min/kg. Moreover, the half-maximal inhibitory concentration (IC50) in data set [1] is 5.7 nM.

Take `CN(C)Cc1cc2cc(-n3cnc4cc(-c5ccc(Cl)cc5)sc4c3=O)ccc2s1`: half-maximal inhibition in data set [1] (IC50) was put at 1.3 nM.
